The values below come from paper PMC4191608 (ACS Medicinal Chemistry Letters, 2014).

Data set [1] relates to pooled human liver microsomes. As to the kind of experiment: EFV analogue metabolism by pooled human liver microsomes. Format: in vitro ADME. The conditions noted are these: 2 mg/mL HLM, 10 μM analogue, NADPH regenerating system, 60 min, uHPLC-MS/MS. The gist of the method:
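Pooled human liver microsomes were incubated with test compound and an NADPH regenerating system. Oxidative products (monooxygenated or N-dealkylated) were profiled by uHPLC–MS/MS and assigned by m/z, retention time and fragment ions.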

For data set [2], the target named is T1, CYP2B6 (Homo sapiens, UniProt P20813).
T1 sequence (P20813 1-491): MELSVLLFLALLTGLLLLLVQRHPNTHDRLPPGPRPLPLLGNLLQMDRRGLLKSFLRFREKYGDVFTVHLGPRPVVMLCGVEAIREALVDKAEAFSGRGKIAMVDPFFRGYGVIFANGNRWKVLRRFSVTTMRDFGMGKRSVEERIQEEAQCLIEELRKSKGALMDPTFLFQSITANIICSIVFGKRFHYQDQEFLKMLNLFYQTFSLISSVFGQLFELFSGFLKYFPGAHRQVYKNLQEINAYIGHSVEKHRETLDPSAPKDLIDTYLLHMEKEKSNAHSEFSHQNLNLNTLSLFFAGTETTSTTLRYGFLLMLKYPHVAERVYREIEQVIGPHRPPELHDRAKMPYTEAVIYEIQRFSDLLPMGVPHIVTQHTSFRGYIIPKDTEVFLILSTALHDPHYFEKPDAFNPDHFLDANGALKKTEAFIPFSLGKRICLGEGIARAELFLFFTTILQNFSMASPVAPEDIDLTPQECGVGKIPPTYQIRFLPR
Description: Substrate depletion kinetics with CYP2B6. The format is in vitro ADME. The essentials:
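cDNA-expressed CYP2B6 (insect microsomes, 10 nM) was incubated with substrate at 37 °C in 100 mM potassium phosphate. After NADPH regenerating system was added, aliquots at 0, 2, 5, 10, 20 and 30 min were quenched in equal-volume acetonitrile with fluorinated internal standard. Depletion was measured by uHPLC–MS/MS, giving Km, kdep max and Vmax. Mean ± SD, three replicate experiments in duplicate.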

Data set [3] has as its target T1, CYP2B6. Description: Inhibition of CYP2B6 bupropion hydroxylase activity. The format is biochemical. To be noted: 10 μM compound, 40 μM bupropion, CYP2B6 50 nM, 10 min, 37 °C. The essentials: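 Enzyme was cDNA-expressed CYP2B6 in insect microsomes, incubated with bupropion and test compound in 100 mM potassium phosphate buffer. Hydroxybupropion was quantified by uHPLC–MS/MS and expressed as a percentage of a vehicle control (no test compound). Mean ± SD of three replicate experiments run in duplicate; significance was tested against vehicle.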

As to `CCCC#CC1(C(F)(F)F)OC(=O)Nc2ccc(Cl)cc21` (racemic) [analogue 4, rac 6-Chloro-1,4-dihydro-4-(1-pentynyl)-4-(trifluoromethyl)-2H-3,1-benzoxazin-2-one], the “Metabolites detected from incubation with human liver microsomes” value (from here on “Metabolites detected from incubation”) in data set [1] was “Monooxygenated metabolites”. The “fold increase in Km relative to EFV” value at CYP2B6 [2] worked out at 2 fold.

On to `O=C1Nc2ccc(Cl)cc2[C@@](C#CC2CC2)(C(F)(F)F)O1` [EFV, efavirenz, reference compound], for which the “decrease in hydroxybupropion formation compared to vehicle control” value on CYP2B6 [3] was determined as 93%.

Take `COc1ccc(C(=O)Nc2ccc(Cl)cc2C(O)(C#CC2CC2)C(F)(F)F)cc1` (racemic) [analogue 7, rac N-[4-Chloro-2-[3-cyclopropyl-1-hydroxy-1-(trifluoromethyl)-2-propynyl]phenyl]-4-methoxybenzamide]: in data set [1], the “Metabolites detected from incubation” value is on record as “No metabolites”. Also, the “inhibition of CYP2B6 hydroxybupropion formation (in words)” value against CYP2B6 [3] is “unable to inhibit hydroxybupropion formation”.

As for `O=C1Nc2ccc(Cl)cc2[C@@](/C=C/C2CC2)(C(F)(F)F)O1` [analogue 3, (E)-Dihydroefavirenz], in data set [1], the “Metabolites detected from incubation” value was “Monooxygenated metabolites”. In addition, the “fold decrease in Km between EFV and analogue” value at CYP2B6 [2] (relative to EFV) is 2 fold.

As to `FC(F)(F)[C@@]1(C#CC2CC2)OCNc2ccc(Cl)cc21` [analogue 8, (4S)-6-Chloro-4-(2-cyclopropylethynyl)-1,4-dihydro-4-(trifluoromethyl)-2H-3,1-benzoxazine], the “Metabolites detected from incubation” value in data set [1] is “Monooxygenated metabolites”.
